Results reported in ChEMBL document CHEMBL1156192, “N-((1-benzyl-1H-1,2,3-triazol-4-yl)methyl)arylamide as a new scaffold that provides rapid access to antimicrotubule agents: synthesis and evaluation of antiproliferative activity against select cancer cell lines” (J Med Chem, 2010).
Converted amounts (≈) assume the structure as drawn. The source made the active and inactive calls. No cut-off for these calls is given here.

Columns and labels:
[1] = tested on: Mycobacterium tuberculosis; assay: Antimycobacterial activity against Mycobacterium tuberculosis H37Rv; type: functional
MCF7 [2] = assay: Antiproliferative activity against human MCF7 cells after 72 hrs by crystal violet biomass reduction assay; type: functional, cell-based; settings: MCF7, 72 h
Summary of the method: (§1)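 Cells grown in α-MEM with 5% FBS at 37 °C, 5% CO2; 2,500 cells/well allowed 24 h before compound in DMSO, triplicates, ≥5 concentrations, 72 h exposure. Biomass read by crystal violet staining, Triton X-100 elution, OD 595 nm. IC50 from dose-response as 50% reduction in net cell mass versus vehicle, corrected with no-cell background.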

U-937 = assay: Antiproliferative activity against human U937 cells by sulforhodamine B assay; type: functional, cell-based
Summary of the method: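 U-937 cells in RPMI-1640 with 10% FBS and 1% Pen-Strep; 4 x 10^4 cells/well, compound in DMSO, replicates of 5, 72 h at 37 °C, 5% CO2. Fixed with cold TCA overnight at 4 °C. Stained 30 min with 0.057% SRB in 1% acetic acid; bound dye released in 10 mM Tris base, A510 read. Vehicle and cell-free wells set 100%/0% biomass; IC50 from logistic fit.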

MCF7 [3] = assay: Antiproliferative activity against human MCF7 cells by crystal violet biomass reduction assay; type: functional, cell-based; settings: TDE = time-dependent effect; summary of the method: as §1
HeLa [4] = assay: Cell cycle arrest in human HeLa cells assessed as accumulation at G2/G1 phase at 5 uM after 18 hrs by flow cytometry; type: functional
Summary of the method: (§2)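 HeLa in RPMI-1640 with 10% FBS, Pen-Strep; 8 x 10^5 cells in 4 mL dosed at 5 µM (0.05% DMSO final) for 18 h, triplicate. Harvested cells fixed in 70% ice-cold ethanol 1 h at -20 °C, RNase A treated 2 h, propidium iodide 50 µg/mL stained. DNA content by flow cytometry, 20,000 events, single cells gated on PI width vs area.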

[5] = Inhibition of tubulin polymerization at 10 uM
Summary of the method: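 Tubulin added in PIPES pH 6.9 buffer with EGTA, MgCl2, 5% glycerol; compound at 10 µM final from DMSO. After 10 min on ice, GTP added, then polymerization followed by absorbance at 340 nm for 30 min at 37 °C. Paclitaxel and nocodazole at 10 µM final as controls.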

HeLa [6] = assay: Cell cycle arrest in human HeLa cells assessed as accumulation at M phase at 5 uM after 18 hrs by flow cytometry; type: functional, cell-based; summary of the method: as §2
HeLa [7] = assay: Change in cellular morphology of human HeLa cells assessed as DNA condensation at 5 uM after 18 hrs using propidium-iodide staining by confocal microscopy; type: functional, cell-based
Summary of the method: (§3)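 HeLa attached 3 h on cover slips, then 18 h with DMSO vehicle or 5 µM compound (0.05% DMSO final). Brief microtubule stabilizing buffer (PIPES pH 6.8), 0.5% glutaraldehyde fixation 10 min, NaBH4 quench, blocking; FITC anti-α-tubulin (1:50) with RNase A 2.5 h, then propidium iodide 50 µg/mL 15 min. Imaged by confocal microscopy.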

HeLa [8] = assay: Cell cycle arrest in human HeLa cells assessed as accumulation at S phase at 5 uM after 18 hrs by flow cytometry; type: functional; summary of the method: as §2
HeLa [9] = assay: Change in cellular morphology of human HeLa cells assessed as microtubule disruption at 5 uM after 18 hrs using FITC-conjugated alpha-tubulin antibody by confocal microscopy; type: functional, cell-based; summary of the method: as §3
HeLa [10] = assay: Cell cycle arrest in human HeLa cells assessed as accumulation at G2 phase at 5 uM after 18 hrs by flow cytometry; type: functional; summary of the method: as §2
HeLa [11] = assay: Change in cellular morphology of human HeLa cells assessed as interference in microtubule formation at 5 uM after 18 hrs by confocal microscopy; type: functional, cell-based; summary of the method: as §3
HeLa [12] = assay: Cell cycle arrest in human HeLa cells assessed as accumulation at G2/M cells at 5 uM after 18 hrs by flow cytometry; type: functional; summary of the method: as §2
HeLa [13] = assay: Cell cycle arrest in human HeLa cells assessed as accumulation at G1 phase at 5 uM after 18 hrs by flow cytometry; type: functional; summary of the method: as §2

SMILES | MIC [1] | IC50 (MCF7 [2]) | IC50 (U-937) | inhibition [5] | further results
COc1ccc(C2=NC(C(=O)Nc3ccccc3O)CO2)cc1 (configuration not stated) | 13 µM (≈ 4.06 µg/mL) | > 20000 nM |  |  | 
COc1cc2c(cc1O)CC[C@@H]1[C@@H]2CC[C@]2(C)[C@@H](O)CC[C@@H]12 [2-METHOXYESTRADIOL] |  | 842 nM | 2910 nM |  | 
O=C(NCc1cn(Cc2cccc(Oc3ccccc3)c2)nn1)c1ccccn1 |  | 46 nM | 580 nM | Active | Activity (MCF7 [3]): tde; Activity (HeLa [4]): 2%; Activity (HeLa [6]): Active; Activity (HeLa [7]): Active; Activity (HeLa [8]): 7.59%; Activity (HeLa [9]): Active; Activity (HeLa [10]): 90.72%; Activity (HeLa [11]): Active; Activity (HeLa [12]): >90%; Activity (HeLa [13]): 0.86%
CC(=O)NCc1cn(Cc2cccc(Oc3ccccc3)c2)nn1 |  | 6400 nM | 28000 nM |  | Activity (HeLa [4]): 1.87%; Activity (HeLa [8]): 24.94%; Activity (HeLa [10]): 17.26%; Activity (HeLa [12]): inactive; Activity (HeLa [13]): 53.85%
CC(=O)O[C@H]1C(=O)[C@@]2(C)[C@H]([C@H](OC(=O)c3ccccc3)[C@]3(O)C[C@H](OC(=O)[C@H](O)[C@@H](NC(=O)c4ccccc4)c4ccccc4)C(C)=C1C3(C)C)[C@]1(OC(C)=O)CO[C@@H]1C[C@@H]2O |  |  |  | inactive | 
O=C(NCc1cn(Cc2cccc(Oc3ccccc3)c2)nn1)c1ccccc1 |  | 245 nM |  |  | 
O=C(OCc1ccccc1)[C@H]1COC(c2ccccc2OCc2ccccc2)=N1 | 4.2 µM (≈ 1.63 µg/mL) | > 20000 nM |  |  | 
COC(=O)Nc1nc2cc(C(=O)c3cccs3)ccc2[nH]1 |  |  |  | Active | 
CCCCCCCCCCCCCCCC(=O)N(O)CCCC[C@H](NC(=O)[C@H]1COC(c2ccccc2O)=N1)C(=O)O[C@@H](C)CC(=O)N[C@H]1CCCCN(O)C1=O | 3.9 µM (≈ 3.13 µg/mL) |  |  |  | 
COc1cc2c(c(OC)c1OC)-c1ccc(OC)c(=O)cc1[C@@H](NC(C)=O)CC2 [COLCHICINE] |  | 13.4 nM | 8 nM |  | 
